Data on eight compounds can be found in ChEMBL document CHEMBL4706672 (J Med Chem, 2021).

One experiment concerns MIA PaCa-2. Nature of the experiment: Antiproliferative activity against human MIA PaCa-2 cells assessed as reduction in cell viability incubated for 3 days by MTT assay. As to conditions: MIA PaCa-2, 72 h. Format: functional, cell-based. The gist of the method:
(§1)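 MTT assay. Cells were seeded at 3000–6000/well and incubated overnight, then exposed to compound or DMSO vehicle for 3 days in RPMI-1640 or DMEM with 10% FBS at 37 °C, 5% CO2. MTT (3 mg/ml) was added for 3 h at 37 °C, formazan was dissolved in DMSO and absorbance read at 570 nm. IC50 from three independent experiments, mean ± SD.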
(Formazan colour is commonly taken as a measure of viable cells.)

Experiment [1] relates to BXPC-3. Nature of the experiment: Antiproliferative activity against human BxPC-3 cells assessed as reduction in cell viability incubated for 3 days by MTT assay. In kind it is functional, cell-based. The following applies: BXPC-3, 72 h.
The subject of the next experiment is OVCAR-3. As to the kind of experiment: Antiproliferative activity against human OVCAR-3 cells assessed as reduction in cell viability incubated for 3 days by MTT assay. Format: functional, cell-based. The following applies: OVCAR-3, 72 h. In a few lines: as §1
A short description of experiment [2]: Selectivity index, ratio of IC50 for antiproliferative activity against STAT3 knockout human OVCAR-3 cells to IC50 for wild type human OVCAR-3 cells. In kind it is functional.
For experiment [3], the target named is T1, Protein cereblon/Signal transducer and activator of transcription 3 (Homo sapiens, UniProt P40763+Q96SW2). Nature of the experiment: Protac activity at CRBN/STAT3 in human OVCAR-3 cells assessed as depletion of STAT3 at 2 to 20 uM after 12 hrs by western blot analysis. In kind it is cell-based. The following applies: dose 2-20 µM.
In experiment [4] the target is T1, Protein cereblon/Signal transducer and activator of transcription 3. Nature of the experiment: Protac activity at CRBN/STAT3 in human OVCAR-3 cells assessed as decrease in STAT3 phosphorylation at 2 to 20 uM after 6 hrs by western blot analysis. In kind it is cell-based. The following applies: dose 2-20 µM. (Immunoblotting shows a protein as a band on a membrane.)

The target is the same in experiment [5]. Nature of the experiment: Protac activity at CRBN/STAT3 in human OVCAR-3 cells assessed as decrease in STAT3 expression at 2 to 10 uM incubated for 24 hrs in presence of proteasome inhibitor MG132 by western blot analysis. Format: cell-based. As to conditions: dose 2-10 µM.
For experiment [6] the target is unchanged. Nature of the experiment: Protac activity at CRBN/STAT3 in human OVCAR-3 cells assessed as induction of STAT3 degradation at 1 to 20 uM incubated for 12 hrs in presence of competitive CRBN ligand pomalidomide by western blot analysis. As to conditions: dose 1-20 µM. Format: cell-based.
For experiment [7], the target named is Protein cereblon/Signal transducer and activator of transcription 1-alpha/beta (Homo sapiens) (UniProt P42224+Q96SW2). As to the kind of experiment: Protac activity at CRBN/STAT1 in human OVCAR-3 cells assessed as decrease in STAT1 expression levels at 2 to 20 uM after 12 hrs by western blot analysis. Format: cell-based. The following applies: dose 2-20 µM.

Experiment [8] addresses T1, Protein cereblon/Signal transducer and activator of transcription 3. Nature of the experiment: Protac activity at CRBN/STAT3 in human BxPC-3 cells assessed as decrease in STAT3 expression level after 12 hrs by western blot analysis. In kind it is cell-based.
Experiment [9] has the same target. Nature of the experiment: Protac activity at CRBN/STAT3 in human BxPC-3 cells assessed as induction of STAT3 degradation at 1 to 5 uM after 12 hrs in presence of proteasome inhibitor bortezomib by western blot analysis. As to conditions: dose 1-5 µM. In kind it is cell-based.
In experiment [10] the test system is BXPC-3. Nature of the experiment: Reduction in NQO1 levels in human BxPC-3 cells at 1 to 10 uM incubated for 16 hrs by western blot analysis. In kind it is functional, cell-based. The following applies: dose 1-10 µM. The gist of the method:
(§2)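 BxPC-3 cells seeded at 500 × 10^3 per well in 6-well plates, treated 16 h. Sonication lysis at 4 °C in Tris/NaCl/Triton/SDS buffer pH 7.4 with protease and phosphatase inhibitors, BCA protein assay, SDS-PAGE, PVDF transfer. Probed for STAT3, pSTAT3 and NQO1 with GAPDH loading control; fluorescent secondary detection.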

Experiment [11] deals with G1 to S phase transition protein 1 homolog GSPT1 (Homo sapiens). Nature of the experiment: Protac activity at CRBN/STAT3 in human BxPC-3 cells assessed as effect on GSPT1 protein expression level at 1 to 10 uM incubated for 16 hrs by western blot analysis. As to conditions: dose 1-10 µM.
For the next experiment, the system named is HEK293. As to the kind of experiment: Antiproliferative activity against human HEK293 cells assessed as reduction in cell viability incubated for 24 hrs by MTT assay. Format: functional, cell-based. The following applies: HEK293, 24 h. In a few lines: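 HEK-293 cells were treated with compound for 24 h, in parallel with the luciferase reporter assay. Viability was read by MTT absorbance at 570 nm, and IC50 was taken from three independent experiments.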

Experiment [12] deals with T1, Protein cereblon/Signal transducer and activator of transcription 3. Nature of the experiment: Protac activity at CRBN/STAT3 in human BxPC-3 cells assessed as effect on STAT3 expression level at 0.1 to 5 uM incubated for 16 hrs by western blot analysis. In kind it is cell-based. The following applies: dose 0.1-5 µM. In a few lines: as §2
Experiment [13] deals with Signal transducer and activator of transcription 3 (Homo sapiens) (UniProt P40763). As to the kind of experiment: Inhibition of STAT3 phosphorylation in human BxPC-3 cells at 5 uM after 16 hrs by western blot analysis. Format: cell-based. The gist of the method: (§3)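 Cells were seeded in 6-well plates (BxPC-3 500 × 10^3, MIA PaCa-2 200 × 10^3 cells/well) and exposed to compound for 16 h. Lysis was at 4 °C by sonication in Tris/NaCl/Triton/SDS buffer, pH 7.4, with protease and phosphatase inhibitors. Lysates were run on SDS-PAGE, transferred to PVDF and probed for STAT3, pSTAT3 and NQO1 with GAPDH as loading control. Immunoblots were imaged on an Odyssey system.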

The target in experiment [14] is T1, Protein cereblon/Signal transducer and activator of transcription 3. Nature of the experiment: Protac activity at CRBN/STAT3 in human BxPC-3 cells assessed as effect on STAT3 expression level at 0.5 uM incubated for 16 hrs by western blot analysis. In kind it is cell-based. The gist of the method:
as §2

Experiment [15] deals with Signal transducer and activator of transcription 3 (Homo sapiens) (UniProt P40763). As to the kind of experiment: Inhibition of STAT3 phosphorylation in human BxPC-3 cells at 0.5 uM after 16 hrs by western blot analysis. Format: cell-based. In a few lines: as §3
In experiment [16] the test system is BXPC-3. As to the kind of experiment: Reduction in NQO1 levels in human BxPC-3 cells at 2 uM incubated for 16 hrs by western blot analysis. Format: functional, cell-based. The gist of the method: as §2
In experiment [17] the test system is BXPC-3. As to the kind of experiment: Binding affinity to PDI in human BxPC-3 cells assessed as thermal stability by measuring shift in melting temperature at 100 uM measured after 1 hr by cellular thermal shift assay. Format: cell-based.
The target of experiment [18] is NAD(P)H dehydrogenase [quinone] 1 (Homo sapiens) (UniProt P15559). As to the kind of experiment: Binding affinity to NQO1 in human BxPC-3 cells assessed as thermal stability by measuring shift in melting temperature at 100 uM measured after 1 hr by cellular thermal shift assay. Format: cell-based.
Experiment [19] has as its target Protein cereblon/E3 ubiquitin-protein ligase ZFP91 (Homo sapiens, UniProt Q96SW2+Q96JP5). As to the kind of experiment: Protac activity at CRBN/ZFP91 in human BxPC-3 cells assessed as induction of ZF91 degradation at upto 3 uM incubated for 16 hrs by western blot analysis. In kind it is cell-based. As to conditions: dose microM <=3, time 16.0 hrs. In a few lines:
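BxPC-3 cells treated for 4, 16 or 24 h across a concentration series. ZFP91 immunoblotted against GAPDH; bands quantified by densitometry, DC50 calculated from dose-response curves of the densitometry.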

Experiment [20] concerns BXPC-3. As to the kind of experiment: Antiproliferative activity against ZFP91 knockdown human BxPC-3 cells assessed as reduction in cell viability incubated for 48 hrs by MTT assay. The following applies: BXPC-3, 48 h. In kind it is functional, cell-based. The gist of the method:
(§4)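 BxPC-3 cells were transfected with ZFP91 siRNA or scrambled control siRNA using Lipofectamine RNAiMAX in Opti-MEM, 5 pmol siRNA per complex. Compound was added together with the siRNA complex.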

Experiment [21] relates to BXPC-3. As to the kind of experiment: Antiproliferative activity against human BxPC-3 cells harboring ZFP91siRNA assessed as reduction in cell viability incubated for 48 hrs by MTT assay. Format: functional, cell-based. The following applies: BXPC-3, 48 h. The gist of the method:
as §4

Experiment [22] relates to BXPC-3. As to the kind of experiment: Inhibition of colony formation in human BxPC-3 cells assessed as reduction in colony formation at 0.06 to 0.5 uM incubated for 7 to 10 days in presence of NQO1 inhibitor dicoumarol. As to conditions: dose 0.06-0.5 µM.

SMILES strings stand for the structures. Active and inactive are the calls of the source. No cut-off for these calls is given here.

Usually IC50 stands for the concentration needed to halve the response being measured.

For `O=C1CCC(N2C(=O)c3cccc(NCCOCCOCCNC(=O)c4cc5c(o4)C(=O)c4ccccc4C5=O)c3C2=O)C(=O)N1` (stereo not drawn), the figures for the IC50 with MIA PaCa-2, with BXPC-3 [1] and in the experiment on OVCAR-3 were 1.3 µM, 4.3 µM and 0.3 µM, respectively. For the same compound, the “Ratio IC50” value in experiment [2] is on record as above 6. For the same compound, the result in experiment [3], in experiment [4], in [5], in experiment [6], in [7] and in [9] was Active. Moreover, the result in the experiment with BXPC-3 [10] was Active. Moreover, in [8], the DC50 is 7.8 µM. Further, the result in [11] was inactive.
For `CN1C(=O)CCC(N2C(=O)c3cccc(NCCCCCC4CCN(CCNC(=O)c5cc6c(o5)C(=O)c5ccccc5C6=O)CC4)c3C2=O)C1=O` (stereo not drawn), the results for the IC50 in the experiment with MIA PaCa-2, with BXPC-3 [1] and in the experiment on HEK293 were 2.7 µM, 3.4 µM and above 30 µM, respectively. The result in [12] was inactive. For the same compound, the inhibition entry in experiment [13] was “Active”.
With `O=C(NCCN1CCCCC1)c1cc2c(o1)C(=O)c1ccccc1C2=O`, the result in experiment [14] was inactive. For the same compound, in [15], the inhibition result is “Active”.
`CC(=O)c1cc2c(o1)C(=O)c1ccccc1C2=O` [NAPABUCASIN]: the IC50 was 1.2 µM in the experiment on MIA PaCa-2; 1.4 µM with BXPC-3 [1]; 10.4 µM in the experiment on HEK293; 1.8 µM with BXPC-3 [20]; 1.3 µM with BXPC-3 [21]. Also, the DC50 in experiment [8] is 2.1 µM. The inhibition result with BXPC-3 [16] and in the experiment with BXPC-3 [22] was “Active” throughout. In addition, the outcome (with BXPC-3 [17]; in [18]) was Active. Moreover, the result in experiment [19] was inactive.
In the case of `Cc1ncsc1-c1ccc(CNC(=O)[C@@H]2C[C@@H](O)CN2C(=O)[C@@H](NC(=O)COCCOCCNC(=O)c2cc3c(o2)C(=O)c2ccccc2C3=O)C(C)(C)C)cc1`, the IC50 with MIA PaCa-2 is 14.5 µM; in the experiment on BXPC-3 [1] it was above 30 µM; with HEK293, above 30 µM.
For the compound `O=C1CCC(N2C(=O)c3cccc(NCCOCCOCCOCCNC(=O)c4cc5c(o4)C(=O)c4ccccc4C5=O)c3C2=O)C(=O)N1` (stereo not drawn), the IC50 in the experiment with MIA PaCa-2 turned out to be 2.1 µM; with BXPC-3 [1], 4.5 µM; in the experiment with HEK293, 11.2 µM.
Consider `O=C(COc1cccc2c1C(=O)N(C1CCC(=O)NC1=O)C2=O)NCCCCNC(=O)c1cc2c(o1)C(=O)c1ccccc1C2=O` (stereo not drawn), for which the results for the IC50 in the experiment with MIA PaCa-2, in the experiment with BXPC-3 [1] and in the experiment on HEK293 were 10.5 µM, 23.8 µM and above 30 µM, respectively.
For `Cc1ncsc1-c1ccc(CNC(=O)[C@@H]2C[C@@H](O)CN2C(=O)[C@@H](NC(=O)COCCNC(=O)c2cc3c(o2)C(=O)c2ccccc2C3=O)C(C)(C)C)cc1`, in that order: 15.8 µM, above 30 µM and above 30 µM.
